Values after ≈ are worked out from the molar mass of the structure shown.
What follows are compounds tested on Klebsiella pneumoniae (assay: Antimicrobial activity against CTX-M-2 producing Klebsiella pneumoniae with PFGE pulsotype A by Etest). Details: not given.
Format: functional
Procedure, shortened: (§1)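 Clinical K. pneumoniae isolates from a neonatal ICU outbreak near São Paulo were typed by XbaI PFGE using Tenover criteria. Cultures were grown in LB broth at 37°C. Etest MICs followed the manufacturer's instructions, with cefotaxime and ceftazidime each tested with and without clavulanic acid.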

Question: How did the MIC turn out when `CC(C)(O/N=C(\C(=O)N[C@@H]1C(=O)N2C(C(=O)[O-])=C(C[n+]3ccccc3)CS[C@H]12)c1csc(N)n1)C(=O)O` [CEFTAZIDIME] was run?
Answer: The MIC was 6 µg/mL (≈ 11 µM).

What follows are compounds tested on Klebsiella pneumoniae (assay: Antimicrobial activity against CTX-M-2 producing Klebsiella pneumoniae with PFGE pulsotype B by Etest). Details: not given.
Format: functional
Procedure, shortened: as §1

Question: How did the MIC turn out when `CC(C)(O/N=C(\C(=O)N[C@@H]1C(=O)N2C(C(=O)[O-])=C(C[n+]3ccccc3)CS[C@H]12)c1csc(N)n1)C(=O)O` [CEFTAZIDIME] was run?
Answer: Its MIC is 24 µg/mL (≈ 43.9 µM).

What follows are compounds tested on Klebsiella pneumoniae (assay: Antimicrobial activity against CTX-M-59 producing Klebsiella pneumoniae with PFGE pulsotype C by Etest). Details: not given.
Format: functional

Question: With `CC(C)(O/N=C(\C(=O)N[C@@H]1C(=O)N2C(C(=O)[O-])=C(C[n+]3ccccc3)CS[C@H]12)c1csc(N)n1)C(=O)O` [CEFTAZIDIME] as the compound, how does the MIC read?
Answer: Its MIC is 4 µg/mL (≈ 7.32 µM).

What follows are compounds tested on Klebsiella pneumoniae (assay: Antimicrobial activity against SHV-5 producing Klebsiella pneumoniae with PFGE pulsotype D by Etest). Details: not given.
Format: functional
Procedure, shortened: as §1

Question: `CC(C)(O/N=C(\C(=O)N[C@@H]1C(=O)N2C(C(=O)[O-])=C(C[n+]3ccccc3)CS[C@H]12)c1csc(N)n1)C(=O)O` [CEFTAZIDIME] was tested. Which MIC did it give?
Answer: Its MIC is 256 µg/mL (≈ 468 µM).

Each compound was assayed on Klebsiella pneumoniae (assay: Antimicrobial activity against CTX-M-59 producing Klebsiella pneumoniae with PFGE pulsotype E by Etest). Details: not given.
Format: functional

Question: How did the MIC turn out when `CC(C)(O/N=C(\C(=O)N[C@@H]1C(=O)N2C(C(=O)[O-])=C(C[n+]3ccccc3)CS[C@H]12)c1csc(N)n1)C(=O)O` [CEFTAZIDIME] was run?
Answer: Its MIC is 8 µg/mL (≈ 14.6 µM).

These compounds were tested on Klebsiella pneumoniae (assay: Antimicrobial activity against CTX-M-2 producing Klebsiella pneumoniae with PFGE pulsotype F by Etest). Details: not given.
Format: functional

Question: `CC(C)(O/N=C(\C(=O)N[C@@H]1C(=O)N2C(C(=O)[O-])=C(C[n+]3ccccc3)CS[C@H]12)c1csc(N)n1)C(=O)O` [CEFTAZIDIME] was tested. Which MIC did it give?
Answer: The MIC was 8 µg/mL (≈ 14.6 µM).

Each compound was assayed on Klebsiella pneumoniae (assay: Antimicrobial activity against CTX-M-59 producing Klebsiella pneumoniae with PFGE pulsotype G by Etest). Details: not given.
Format: functional
Procedure, shortened: as §1

Question: With `CC(C)(O/N=C(\C(=O)N[C@@H]1C(=O)N2C(C(=O)[O-])=C(C[n+]3ccccc3)CS[C@H]12)c1csc(N)n1)C(=O)O` [CEFTAZIDIME] as the compound, how does the MIC read?
Answer: The MIC was 12 µg/mL (≈ 22 µM).

These compounds were tested on Klebsiella pneumoniae (assay: Antimicrobial activity against CTX-M-2 producing Klebsiella pneumoniae with PFGE pulsotype H by Etest). Details: not given.
Format: functional
Procedure, shortened: as §1

Question: `CC(C)(O/N=C(\C(=O)N[C@@H]1C(=O)N2C(C(=O)[O-])=C(C[n+]3ccccc3)CS[C@H]12)c1csc(N)n1)C(=O)O` [CEFTAZIDIME] was tested. Which MIC did it give?
Answer: Its MIC is 256 µg/mL (≈ 468 µM).

These compounds were tested on Klebsiella pneumoniae (assay: Antimicrobial activity against CTX-M-2 producing Klebsiella pneumoniae with PFGE pulsotype I by Etest). Details: not given.
Format: functional

Question: With `CC(C)(O/N=C(\C(=O)N[C@@H]1C(=O)N2C(C(=O)[O-])=C(C[n+]3ccccc3)CS[C@H]12)c1csc(N)n1)C(=O)O` [CEFTAZIDIME] as the compound, how does the MIC read?
Answer: Its MIC is 4 µg/mL (≈ 7.32 µM).

Each compound was assayed on Klebsiella pneumoniae (assay: Antimicrobial activity against CTX-M-2 producing Klebsiella pneumoniae with PFGE pulsotype J by Etest). Details: not given.
Format: functional

Question: With `CC(C)(O/N=C(\C(=O)N[C@@H]1C(=O)N2C(C(=O)[O-])=C(C[n+]3ccccc3)CS[C@H]12)c1csc(N)n1)C(=O)O` [CEFTAZIDIME] as the compound, how does the MIC read?
Answer: The MIC was 6 µg/mL (≈ 11 µM).

What follows are compounds tested on Escherichia coli (assay: Antimicrobial activity against Escherichia coli str. K-12 substr. DH10B harboring plasmid CTX-M-2). Details: K-12 DH10B.
Format: functional
Procedure, shortened: (§2)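 blaCTX-M PCR products were cut with XbaI/BamHI and cloned into pBC-SK(−), then electroporated into E. coli DH10B. Transformants were selected on LB agar with ampicillin 50 μg/ml and chloramphenicol 30 μg/ml, and sequences were confirmed. These clones were used for β-lactam MICs, with and without clavulanic acid.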

Question: With `CC(C)(O/N=C(\C(=O)N[C@@H]1C(=O)N2C(C(=O)[O-])=C(C[n+]3ccccc3)CS[C@H]12)c1csc(N)n1)C(=O)O` [CEFTAZIDIME] as the compound, how does the MIC read?
Answer: Its MIC is 8 µg/mL (≈ 14.6 µM).

These compounds were tested on Escherichia coli (assay: Antimicrobial activity against Escherichia coli str. K-12 substr. DH10B harboring plasmid CTX-M-2 in presence of clavulanic acid). Details: K-12 DH10B.
Format: functional
Procedure, shortened: as §2

Question: Which MIC does the source give for `CC(C)(O/N=C(\C(=O)N[C@@H]1C(=O)N2C(C(=O)[O-])=C(C[n+]3ccccc3)CS[C@H]12)c1csc(N)n1)C(=O)O` [CEFTAZIDIME] here?
Answer: The MIC was 0.38 µg/mL.

These compounds were tested on Escherichia coli (assay: Antimicrobial activity against Escherichia coli str. K-12 substr. DH10B harboring plasmid CTX-M-59). Details: K-12 DH10B.
Format: functional
Procedure, shortened: as §2

Question: With `CC(C)(O/N=C(\C(=O)N[C@@H]1C(=O)N2C(C(=O)[O-])=C(C[n+]3ccccc3)CS[C@H]12)c1csc(N)n1)C(=O)O` [CEFTAZIDIME] as the compound, how does the MIC read?
Answer: Its MIC is 8 µg/mL (≈ 14.6 µM).

The compounds below were run on Escherichia coli (assay: Antimicrobial activity against Escherichia coli str. K-12 substr. DH10B harboring plasmid CTX-M-59 in presence of clavulanic acid). Details: K-12 DH10B.
Format: functional
Procedure, shortened: as §2

Question: For `CC(C)(O/N=C(\C(=O)N[C@@H]1C(=O)N2C(C(=O)[O-])=C(C[n+]3ccccc3)CS[C@H]12)c1csc(N)n1)C(=O)O` [CEFTAZIDIME], which MIC is on record?
Answer: Its MIC is 0.38 µg/mL.

These compounds were tested on Klebsiella pneumoniae (assay: Antimicrobial activity against CTX-M-2 and TEM-1 producing Klebsiella pneumoniae transconjugants/transformants with PFGE pulsotype A by Etest). Details: not given.
Format: functional
Procedure, shortened: (§3)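 The recipient was E. coli XL1-Blue Rifr NAr. Plasmids moved by broth mating, with transconjugants selected on LB agar containing ampicillin, rifampin and nalidixic acid, each at 50 μg/ml. Where mating failed, alkaline-lysis plasmid extracts were electroporated and selected on ampicillin 50 μg/ml. β-lactam MICs were read by Etest, with and without clavulanic acid.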

Question: For `CC(C)(O/N=C(\C(=O)N[C@@H]1C(=O)N2C(C(=O)[O-])=C(C[n+]3ccccc3)CS[C@H]12)c1csc(N)n1)C(=O)O` [CEFTAZIDIME], which MIC is on record?
Answer: Its MIC is 8 µg/mL (≈ 14.6 µM).

These compounds were tested on Klebsiella pneumoniae (assay: Antimicrobial activity against CTX-M-2 and TEM-1 producing Klebsiella pneumoniae transconjugants/transformants with PFGE pulsotype B by Etest). Details: not given.
Format: functional
Procedure, shortened: as §3

Question: How did the MIC turn out when `CC(C)(O/N=C(\C(=O)N[C@@H]1C(=O)N2C(C(=O)[O-])=C(C[n+]3ccccc3)CS[C@H]12)c1csc(N)n1)C(=O)O` [CEFTAZIDIME] was run?
Answer: The MIC was 12 µg/mL (≈ 22 µM).

The compounds below were run on Klebsiella pneumoniae (assay: Antimicrobial activity against CTX-M-59 and TEM-1 producing Klebsiella pneumoniae transconjugants/transformants with PFGE pulsotype C by Etest). Details: not given.
Format: functional
Procedure, shortened: as §3

Question: With `CC(C)(O/N=C(\C(=O)N[C@@H]1C(=O)N2C(C(=O)[O-])=C(C[n+]3ccccc3)CS[C@H]12)c1csc(N)n1)C(=O)O` [CEFTAZIDIME] as the compound, how does the MIC read?
Answer: Its MIC is 8 µg/mL (≈ 14.6 µM).

What follows are compounds tested on Klebsiella pneumoniae (assay: Antimicrobial activity against SHV-5 producing Klebsiella pneumoniae transconjugants/transformants with PFGE pulsotype D by Etest). Details: not given.
Format: functional
Procedure, shortened: as §3

Question: `CC(C)(O/N=C(\C(=O)N[C@@H]1C(=O)N2C(C(=O)[O-])=C(C[n+]3ccccc3)CS[C@H]12)c1csc(N)n1)C(=O)O` [CEFTAZIDIME] was tested. Which MIC did it give?
Answer: The MIC was over 256 µg/mL.

These compounds were tested on Klebsiella pneumoniae (assay: Antimicrobial activity against CTX-M-59 and TEM-1 producing Klebsiella pneumoniae transconjugants/transformants with PFGE pulsotype E by Etest). Details: not given.
Format: functional
Procedure, shortened: as §3

Question: With `CC(C)(O/N=C(\C(=O)N[C@@H]1C(=O)N2C(C(=O)[O-])=C(C[n+]3ccccc3)CS[C@H]12)c1csc(N)n1)C(=O)O` [CEFTAZIDIME] as the compound, how does the MIC read?
Answer: The MIC was 4 µg/mL (≈ 7.32 µM).

What follows are compounds tested on Klebsiella pneumoniae (assay: Antimicrobial activity against CTX-M-2 and TEM-1 producing Klebsiella pneumoniae transconjugants/transformants with PFGE pulsotype F by Etest). Details: not given.
Format: functional
Procedure, shortened: as §3

Question: `CC(C)(O/N=C(\C(=O)N[C@@H]1C(=O)N2C(C(=O)[O-])=C(C[n+]3ccccc3)CS[C@H]12)c1csc(N)n1)C(=O)O` [CEFTAZIDIME] was tested. Which MIC did it give?
Answer: Its MIC is 16 µg/mL (≈ 29.3 µM).

These compounds were tested on Klebsiella pneumoniae (assay: Antimicrobial activity against CTX-M-59 and TEM-1 producing Klebsiella pneumoniae transconjugants/transformants with PFGE pulsotype G by Etest). Details: not given.
Format: functional
Procedure, shortened: as §3

Question: How did the MIC turn out when `CC(C)(O/N=C(\C(=O)N[C@@H]1C(=O)N2C(C(=O)[O-])=C(C[n+]3ccccc3)CS[C@H]12)c1csc(N)n1)C(=O)O` [CEFTAZIDIME] was run?
Answer: Its MIC is 8 µg/mL (≈ 14.6 µM).

Each compound was assayed on Klebsiella pneumoniae (assay: Antimicrobial activity against CTX-M-2 and TEM-1 producing Klebsiella pneumoniae transconjugants/transformants with PFGE pulsotype H by Etest). Details: not given.
Format: functional
Procedure, shortened: as §3

Question: For `CC(C)(O/N=C(\C(=O)N[C@@H]1C(=O)N2C(C(=O)[O-])=C(C[n+]3ccccc3)CS[C@H]12)c1csc(N)n1)C(=O)O` [CEFTAZIDIME], which MIC is on record?
Answer: The MIC was 8 µg/mL (≈ 14.6 µM).

Source: ChEMBL document CHEMBL1255347, “Multiclonal outbreak of Klebsiella pneumoniae producing extended-spectrum beta-lactamase CTX-M-2 and novel variant CTX-M-59 in a neonatal intensive care unit in Brazil” (2008)
